Screens from PubChem.
Shown are actives, neighbours in structure and some others; about 1.9% of the full set was active somewhere.
LEDGF integ inh – blocks HIV-1 LEDGF/p75-dependent DNA integration. TR-FRET IN-LEDGF/p75 DNA integration, Eu/Cy5. inhibition, % at 3.7 µM. 370,000 compounds, 0.64% hits. AID 743269;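 active means inhibition above the screen-wide mean plus 3 SD, cut at about 13% in these data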;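 further: signal is the Cy5 over europium emission ratio at 671 and 618 nm; 0% = plate median of compound wells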
MBD2 DNA inh – MBD2-methylated oligo binding inhibition | inhibition, % at 4.4 µM | TR-FRET, MBD2 binding to methylated oligonucleotide | 370,000 compounds, 0.31% hits | Q9UBB5; in the data active means inhibition above about 13%
TDP2 inh – TDP2 (human) inhibition, absorbance primary screen; O95551; recombinant TDP2, T5PNP hydrolysis, p-nitrophenol absorbance 415 nm; inhibition, % at 12.8 µM; 370,000 compounds, 0.34% hits;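 active means inhibition above the mean of all tested compounds plus 3 SD, set per campaign, cut at about 25% in these data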;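 further: 0% = DMSO with enzyme and 100% = buffer with substrate but no TDP2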
Target sequence (O95551 whole entry, looked up): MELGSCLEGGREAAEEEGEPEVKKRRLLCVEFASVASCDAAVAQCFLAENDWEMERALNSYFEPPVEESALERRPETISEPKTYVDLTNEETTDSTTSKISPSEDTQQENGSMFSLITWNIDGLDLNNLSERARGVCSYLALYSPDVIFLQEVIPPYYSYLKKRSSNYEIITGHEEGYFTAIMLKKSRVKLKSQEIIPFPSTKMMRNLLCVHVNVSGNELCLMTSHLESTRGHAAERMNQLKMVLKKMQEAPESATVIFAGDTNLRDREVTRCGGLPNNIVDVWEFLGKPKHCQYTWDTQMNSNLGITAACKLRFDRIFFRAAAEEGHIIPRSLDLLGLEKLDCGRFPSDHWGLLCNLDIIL
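Read-out basis: percent inhibition. System: recombinant human TDP2. Buffer or medium: Mg2+-containing Tris-HCl buffer, pH 7.5. Repeats: single replicate. Timing: reaction 2 h, 37 °C. Benchmarks: high control without enzyme, low control DMSO plus TDP2. Probe or stimulus: 5 mM T5PNP. Doses: 12.8 µM only. Measured by: epi absorbance of p-nitrophenol freed from T5PNP by hydrolysis.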
Tn7 DDE FP – inhibitors of Tn7 peptide binding to human fibrin DD(E); P02675; FP displacement of FITC-Tn7 peptide from fibrin DD(E); 0% = median of compound wells per plate; inhibition, % at 8.3 µM; 370,000 compounds, 0.13% hits;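 active means inhibition above the mean of compounds falling within the control limits plus 3 SD of them, cut at about 14% in these data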;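 further: 0% = plate median of compound wells and 100% = 10 µM Aha-Tn7 peptide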
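assay system = human clot-derived fibrin DD(E) complex | quantity = Fibrin-DD(E) at 2 µM final | timing = 10 min preincubation, 3 h with tracer, room temperature | signal = fluorescence polarization | measure = percent inhibition | benchmarks = high control wells with 10 µM unlabelled Aha-Tn7 peptide (full inhibition) | replicates = singlicate testing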
UHRF1 MBD2 ctr – blocks human UHRF1 binding to methylated DNA | Q96T88 | UHRF1 binding to methylated oligo, TR-FRET | inhibition, % at 4.4 µM | 370,000 compounds, 0.75% hits | AID 687016; in the data active means inhibition above about 21%;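 further: UHRF1 SRA domain binding a hemimethylated CpG hairpin DNA probe; 0% = median of test compound wells and 100% = reference inhibitor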
DDE Tn6 FP inh – disrupts Tn6 cyclic peptide binding to fibrin D-Dimer-E complex; 370,000 compounds, 0.21% hits; P02675; Fibrin DD(E) TRITC-Tn6 fluorescence polarization displacement; inhibition, % at 8.3 µM;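 active means inhibition above a per-campaign cutoff: mean of compounds within control limits plus 3 SD, cut at about 15% in these data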;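 further: 0% = median of all compound wells on the plate and 100% = blocking peptide control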
IN multimer act – counter-screen for LEDGF/p75 integration inhibitors: HIV-1 integrase multimerization activators. shares compounds with LEDGF integ inh. activation, % at 7.7 µM. 2,000 compounds, 17% hits. AID 1053131. TR-FRET HIV-1 integrase multimerization, biochemical; in the data active means activation above about 8.9%
TR-FRET interf – TR-FRET optical interference, LEDGF/p75 integration counter-screen; inhibition, % at 7.7 µM; 2,000 tested, under 10 active; TR-FRET optical interference counterscreen, HIV-1 IN multimerization; shares compounds with LEDGF integ inh;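 active means inhibition above the mean over all tested compounds plus 3 SD, which no compound reached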;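 further: 0% = integrase with antibodies and DMSO and 100% = antibodies without integrase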
IN-LEDGF confirm – LEDGF/p75-dependent HIV-1 integration inhibition, confirmation | 2,000 compounds, 36% hits | inhibition, % at 3.7 µM | shares compounds with LEDGF integ inh | TR-FRET LEDGF/p75-dependent HIV-1 integration, biochemical | AID 1053136; in the data active means inhibition above about 14%
* marks the source's active call; other numbers are inactive results.

`CN1OC[C@@H]2CN3C(=NCCc4ccccc4)Sc4ccccc4[C@@H]3C[C@@H]21` gave LEDGF integ inh -1, MBD2 DNA inh -2, TDP2 inh 2, Tn7 DDE FP -1, UHRF1 MBD2 ctr -1 and DDE Tn6 FP inh 8.
COc1ccccc1/C=C1\SC(=S)N(CCC(=O)Nc2ccc(C(=O)O)c(O)c2)C1=O was read as LEDGF integ inh 4, MBD2 DNA inh 2, TDP2 inh -7, Tn7 DDE FP -2, UHRF1 MBD2 ctr -1 and DDE Tn6 FP inh -8.
For CC(=O)Nc1ccc(C(=O)/C=C/c2ccco2)cc1 the results were LEDGF integ inh 28*, MBD2 DNA inh 1, TDP2 inh -2, Tn7 DDE FP 1, UHRF1 MBD2 ctr 9, DDE Tn6 FP inh -2, IN multimer act 12*, TR-FRET interf -61 and IN-LEDGF confirm 35*.
Screening Cc1ccc(/C=C2\Oc3cc(OCC(=O)NN)ccc3C2=O)o1 returned LEDGF integ inh 21*, MBD2 DNA inh 3, TDP2 inh 1, Tn7 DDE FP -3, UHRF1 MBD2 ctr 2, DDE Tn6 FP inh -2, IN multimer act 8, TR-FRET interf -28 and IN-LEDGF confirm 14*.
CCCN(CC1CC1)C(=S)NC(=O)c1cc(Br)ccc1Cl was read as LEDGF integ inh 17*, MBD2 DNA inh -7, TDP2 inh -10, Tn7 DDE FP -5, UHRF1 MBD2 ctr -6, DDE Tn6 FP inh 10, IN multimer act 0, TR-FRET interf 2 and IN-LEDGF confirm 10.
For CCS(=O)(=O)N1CCC2(CC1)OCCN2S(=O)(=O)c1ccccc1 the results were LEDGF integ inh 26*, MBD2 DNA inh 8, TDP2 inh -1, Tn7 DDE FP -8, UHRF1 MBD2 ctr 17, DDE Tn6 FP inh 2, IN multimer act -6, TR-FRET interf 22 and IN-LEDGF confirm 6.
`O=C(NC12CC3CC(CC(C3)C1)C2)N1CCN(c2ncccn2)CC1` gave LEDGF integ inh -3, MBD2 DNA inh 5, TDP2 inh -4, Tn7 DDE FP -5, UHRF1 MBD2 ctr 0 and DDE Tn6 FP inh -7.
Screening Cc1ccc(NC(=O)c2ncc(Cl)c(Cl)c2Cl)cc1C returned LEDGF integ inh 1, MBD2 DNA inh 4, TDP2 inh 3, Tn7 DDE FP -8, UHRF1 MBD2 ctr -1 and DDE Tn6 FP inh -8.
Screening Cc1ccc2nc3c(cc(S(=O)(=O)c4ccccc4)c(=N)n3Cc3ccco3)c(=O)n2c1 returned LEDGF integ inh 18*, MBD2 DNA inh -2, TDP2 inh -21, Tn7 DDE FP -6, UHRF1 MBD2 ctr 6, DDE Tn6 FP inh -1, IN multimer act 2, TR-FRET interf -7 and IN-LEDGF confirm 11.
O=c1c2c([N+](=O)[O-])cc([N+](=O)[O-])cc2nc2ccccn12 was read as LEDGF integ inh 25*, MBD2 DNA inh -12, TDP2 inh 6, Tn7 DDE FP 6, UHRF1 MBD2 ctr 5, DDE Tn6 FP inh -2, IN multimer act -1, TR-FRET interf 3 and IN-LEDGF confirm 19*.
C(=Nc1ccc(N2CCOCC2)cc1)c1c[nH]c2ccccc12 was read as LEDGF integ inh 23*, MBD2 DNA inh -8, TDP2 inh 15, Tn7 DDE FP -2, UHRF1 MBD2 ctr -2, DDE Tn6 FP inh 0, IN multimer act -1, TR-FRET interf 3 and IN-LEDGF confirm 7.
